pEC50: −log10 of the molar value. The source made the active and inactive calls. The rule behind the calls is not given here.
Assays:
[1] = biological target: Internal ribosome entry site (IRES); test: Binding affinity to cyanine dye-labeled HCV IRES subdomain 2a RNA by FRET assay in presence of Mg2+; design: species or system Hepacivirus hominis
Procedure, shortened: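 Binding to IIa RNA measured by triplicate titration in a FRET assay that tracks ligand-induced conformational capture of the dye-labeled RNA. EC50 taken from a single-site dose-response fit to the titration data, with standard error from the triplicates.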

[2] = system: Internal ribosome entry site (IRES); test: Non-specific binding affinity to cyanine dye-labeled HCV IRES subdomain 2a RNA assessed as precipitation of dye labeled RNA at 50 to 100 uM by FRET assay in presence of Mg2+; conditions: Hepacivirus hominis

Structure (SMILES) | pEC50 [1] | Activity [2]
CN(C)CCCn1c(N)nc2cccc(-c3cccc(N(C)C)c3)c21 | 3.54 | –
CN(C)CCOc1ccc2c(c1)nc(NC(=O)c1ccccc1)n2-c1ccccc1 | < 3.30 | –
CN(C)CCCOc1ccc2nc(N)n(-c3cccc(N(C)C)c3)c2c1 | 3.92 | –
CN(C)c1cccc(-n2c(N)nc3ccc(Nc4cccnc4)cc32)c1 | 4.13 | –
CN(C)CCCOc1ccc2c(c1)nc(NC(=O)c1ccccc1)n2-c1ccc(N(C)C)cc1 | – | Active
CN(C)c1cccc(-n2c(N)nc3ccc(Nc4ccncc4)cc32)c1 | 4.00 | –
CC(=O)Nc1nc2cc(OCCCN(C)C)ccc2n1-c1ccccc1 | 3.68 | –
CN(C)CCCOc1ccc2c(c1)nc(N)n2-c1ccc(N(C)C)cc1 | 4.02 | –
CN(C)CCCOc1ccc2nc(O)n(-c3ccc(N(C)C)cc3)c2c1 | – | Active
CC(=O)Nc1nc2cc(OCCN(C)C)ccc2n1-c1ccccc1 | 4.00 | –
CN(C)CCCn1c(N)nc2ccc(Nc3cccnc3)cc21 | 3.80 | –
CN(C)CCCOc1ccc2c(c1)nc(NC(=O)c1ccccc1)n2-c1ccccc1 | < 3.30 | –
CN(C)CCOc1ccc2c(c1)nc(O)n2-c1ccccc1 | – | Active
CN(C)CCCn1c(N)nc2ccc(Nc3ccncc3)cc21 | 3.80 | –
CN(C)CCCOc1ccc2c(c1)nc(O)n2-c1ccccc1 | – | Active
